Experiments:
Settings in all cases: in vivo
[1] = Drug excretion in feces of human treated with [14C]sunitinib at 50 mg, po administered as single dose by liquid scintillation counting
[2] = Drug excretion in feces of female cynomolgus monkey treated with [14C]sunitinib at 6 mg/kg, po administered as single dose by liquid scintillation counting; format: ADME, organism-based, Macaca fascicularis; parameters: dose 6 mg/kg, dosed compound name [14C]Sunitinib, route oral
Procedure, shortened: (§1)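 Cynomolgus monkeys given one oral gavage dose of [14C]sunitinib L-malate, 6 mg/kg (37 µCi/kg). Urine collected at 0-4, 4-8 and 8-24 h, feces at 0-8 and 8-24 h, then both daily to 14 days; samples stored at -80 °C. Duplicate urine aliquots counted by liquid scintillation; homogenized feces combusted before counting.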

[3] = Drug excretion in feces of male cynomolgus monkey treated with [14C]sunitinib at 6 mg/kg, po administered as single dose by liquid scintillation counting; format: ADME, organism-based, Macaca fascicularis; parameters: dose 6 mg/kg, dosed compound name [14C]Sunitinib, route oral
Procedure, shortened: as §1

- Compound recovery [1]: metabolite_not_detected
- Compound recovery [2]: 1%
- Compound recovery [3]: 1.5%
Structure (SMILES): CCN(CC)CCNC(=O)c1c(C)[nH]c(CC2C(=O)Nc3ccc(F)cc32)c1C (stereo not drawn)

Reference: ChEMBL document CHEMBL3525900, “Pharmacokinetics, distribution, and metabolism of [14C]sunitinib in rats, monkeys, and humans” (Drug Metab Dispos, 2012)
